According to ChEMBL document CHEMBL4376883, “Discovery and Optimization of Small Molecules Targeting the Protein-Protein Interaction of Heat Shock Protein 90 (Hsp90) and Cell Division Cycle 37 as Orally Active Inhibitors for the Treatment of Colorectal Cancer” (J Med Chem, 2020):

Tests used:
[1] = target: Heat shock protein HSP 90-beta/Hsp90 co-chaperone Cdc37 (Homo sapiens) (UniProt P08238+Q16543); experiment: Inhibition of His-tagged HSP90/GST-tagged Cdc37 (unknown origin) protein-protein interaction at 100 uM measured after 1 hr by HTRF assay relative to control; type: protein-complex assay
How it was run: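 His-Hsp90 and GST-Cdc37 were premixed at a final 80 nM in PBS with 200 mM KF, pH 7.4. Compound was added and the mix incubated 1 h at 37 °C, then read by HTRF. Inhibition rate was taken at 100 μM compound.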

HCT-116 = experiment: Antiproliferative activity against human HCT116 cells measured after 72 hrs by CCK8 assay; type: functional, cell-based; conditions: HCT-116, 72 h
How it was run: (§1)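 Cells grown in RPMI 1640 with 10% FBS at 37 °C, 5% CO2; STR-authenticated and mycoplasma-checked. Seeded at 3000-5000 cells/well and left 24 h. Serial compound dilutions added for 72 h, with matched DMSO as control. Viability read by CCK8 kit using the standard protocol. IC50 values derived from at least three parallel experiments.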

Heat shock protein HSP90 [2] = target: T1, Heat shock protein HSP90 (Homo sapiens, UniProt P07900+P08238); experiment: Binding affinity to recombinant […] HSP90 N-terminal domain (9 to 236 residues) (unknown origin) expressed in Escherichia coli BL21 (DE3) assessed as change in melting temperature by SYPRO dye based thermal shift assay
How it was run: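 Hsp90 N-terminal domain (10 µM) mixed with compound at 200, 100, 50 or 10 µM in 1× PBS, pH 8.0, with 6× SYPRO Orange. Heated from room temperature to 99 °C at 1 °C/min; fluorescence read at 492 nm excitation and 610 nm emission.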

Heat shock protein HSP90 [3] = target: T1, Heat shock protein HSP90; experiment: Inhibition of recombinant full-length HSP90 ATPase activity N-terminal domain (9 to 236 residues) (unknown origin) expressed in Escherichia coli BL21 (DE3) measured after 1 hr by ADP hunter plus assay
Heat shock protein HSP90 [4] = target: T1, Heat shock protein HSP90; experiment: Binding affinity to recombinant […] HSP90 N-terminal domain (9 to 236 residues) (unknown origin) expressed in Escherichia coli BL21 (DE3) by isothermal calorimetric method
How it was run: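 ITC: 50 µM Hsp90 in the cell and 300 µM compound in the syringe, both in 20 mM Tris-HCl, 150 mM NaCl, pH 7.4. Nineteen injections at 180 s intervals with stirring at 1000 rpm.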

[5] = Distribution coefficient, log D of the compound at pH 7.4 by potentiometric titration method; type: physicochemical; conditions: octanol/water
How it was run: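 log D at pH 7.4 measured by potentiometric titration on a Gemini Profiler.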

[6] = Permeability of the compound at pH 7.4 by PAMPA; type: ADME; conditions: read-out: permeability
How it was run: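 Permeability coefficient (Pe) was measured at pH 7.4 by double-sink PAMPA.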

A549 = experiment: Antiproliferative activity against human A549 cells measured after 72 hrs by CCK8 assay; type: functional, cell-based; conditions: A549, 72 h; how it was run: as §1
Heat shock protein HSP90 [7] = target: T1, Heat shock protein HSP90; experiment: Binding affinity to recombinant […] biotinylated-HSP90 N-terminal domain (9 to 236 residues) (unknown origin) expressed in Escherichia coli BL21 (DE3) by biolayer interferometry
How it was run: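 Biotinylated Hsp90 (100 µg/mL) loaded onto streptavidin sensors prewetted 10 min in PBS with 0.05% BSA and 0.01% Tween 20. Analyte binding measured at 28 °C. Double reference subtraction applied; data fitted to a 1:1 model with K_D = K_off/K_on.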

L02 = experiment: Cytotoxicity against human L02 cells measured after 72 hrs by CCK8 assay; type: functional, cell-based; conditions: L02, 72 h; how it was run: as §1

| Structure (SMILES) | inhibition [1] [%] | also measured |
| --- | --- | --- |
| COc1ccc(OC)c(S(=O)(=O)Nc2ccc(Nc3ccnc(N4CCCC4)n3)cc2)c1 | 41.8 |  |
| Cc1cc(C)c(S(=O)(=O)N(CC(N)=O)c2ccc(Nc3ccnc(N4CCCC4)n3)cc2)c(C)c1 | < 50 |  |
| O=S(=O)(Nc1ccc(Nc2ccnc(N3CCCC3)n2)cc1)c1ccc2ccccc2c1 | 46.7 |  |
| Cc1cc(C)c(S(=O)(=O)N(Cc2ccc(C(C)C)cc2)c2ccc(Nc3ccnc(N4CCCC4)n3)cc2)c(C)c1 | < 50 |  |
| COc1ccc(S(=O)(=O)Nc2ccc(Nc3ccnc(N4CCCC4)n3)cc2)c(OC)c1 | 36.2 |  |
| Cc1cc(C)c(S(=O)(=O)N(CC(=O)O)c2ccc(Nc3ccnc(N4CCCCCC4)n3)cc2)c(C)c1 | < 50 |  |
| Cc1cc(C)c(S(=O)(=O)N(CC(=O)NO)c2ccc(Nc3ccnc(N4CCNCC4)n3)cc2)c(C)c1 | 96.2 | IC50 (HCT-116): 3.94 µM; ΔTm (Heat shock protein HSP90 [2]): 1.59 °C; IC50 (Heat shock protein HSP90 [3]): > 100 µM; Kd (Heat shock protein HSP90 [4]): 5.49 µM; logD [5]: 0.82; Papp [6]: 44.1 ×10⁻⁶ cm/s; IC50 (A549): 16.2 µM; Kd (Heat shock protein HSP90 [7]): 2.66 µM; IC50 (L02): 21.9 µM |
| Cc1cc(C)c(S(=O)(=O)N(Cc2ccc(Cl)cc2)c2ccc(Nc3ccnc(N4CCCC4)n3)cc2)c(C)c1 | < 50 |  |
| COC(=O)CN(c1ccc(Nc2ccnc(N3CCCCC3)n2)cc1)S(=O)(=O)c1c(C)cc(C)cc1C | 79.1 |  |
| O=S(=O)(Nc1ccc(Nc2ccnc(N3CCCC3)n2)cc1)c1ccc(C(F)(F)F)cc1 | < 20 |  |
| Cc1cc(C)c(S(=O)(=O)N(Cc2nnn[nH]2)c2ccc(Nc3ccnc(N4CCNCC4)n3)cc2)c(C)c1 | 98.6 | IC50 (HCT-116): 5.42 µM; ΔTm (Heat shock protein HSP90 [2]): 1.36 °C; IC50 (Heat shock protein HSP90 [3]): > 100 µM; Kd (Heat shock protein HSP90 [4]): 2.4 µM; Papp [6]: 55.4 ×10⁻⁶ cm/s; IC50 (A549): 37.9 µM; Kd (Heat shock protein HSP90 [7]): 5.5 µM; IC50 (L02): > 50 µM |
| COC(=O)CN(c1ccc(Nc2ccnc(N3CCCCCC3)n2)cc1)S(=O)(=O)c1c(C)cc(C)cc1C | < 50 |  |

Second part, led by results:

| inhibition [1] [%] | Structure (SMILES) | also measured |
| --- | --- | --- |
| < 50 | CCNc1nccc(Nc2ccc(N(CC(=O)OC)S(=O)(=O)c3c(C)cc(C)cc3C)cc2)n1 |  |
| < 50 | CCC(CC)Nc1nccc(Nc2ccc(N(CC(=O)O)S(=O)(=O)c3c(C)cc(C)cc3C)cc2)n1 |  |
| < 50 | CNc1nccc(Nc2ccc(N(CC(=O)OC)S(=O)(=O)c3c(C)cc(C)cc3C)cc2)n1 |  |
| < 50 | CCNc1nccc(Nc2ccc(N(CC(=O)O)S(=O)(=O)c3c(C)cc(C)cc3C)cc2)n1 |  |
| < 50 | Cc1cc(C)c(S(=O)(=O)N(CC(=O)O)c2ccc(Nc3ccnc(NC4CC4)n3)cc2)c(C)c1 |  |
| 71.1 | Cc1cc(C)c(S(=O)(=O)N(CC(=O)O)c2ccc(Nc3ccnc(N4CCN(C)CC4)n3)cc2)c(C)c1 |  |
